In brackets after ≈: the same amount, converted by molar mass.

Assay [1] relates to Trichophyton rubrum. As to the kind of experiment: Antimycotic activity against Trichophyton rubrum ATCC 28188 after 72 hrs. The settings on record: ATCC 28188, 72 h. In kind it is functional. Summed up:
(§1)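 Agar dilution MIC on Sabouraud glucose agar; the filamentous fungi were maintained on potato dextrose agar at 27 °C. DMSO stocks were diluted 2-fold and added to the medium: pure compounds 400-3.125 µg/mL, extracts 10-1.25 mg/mL, references 128-1 µg/mL; final DMSO at most 2%. A hemocytometer-counted spore inoculum was loop-applied to the agar surface, and plates were incubated at 29 °C for 72 h. MIC was the lowest concentration with no visible growth; run in triplicate.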

Assay [2] concerns Trichophyton mentagrophytes. The assay can be described thus: Antimycotic activity against Trichophyton mentagrophytes ATCC 28185 after 72 hrs. Conditions: ATCC 28185, 72 h. In kind it is functional. The essentials: as §1
The test system of assay [3] is Aspergillus niger. As to the kind of experiment: Antimycotic activity against Aspergillus niger ATCC 10335 after 48 hrs. Conditions: ATCC 10335, 48 h.
Assay [4] has as its system Candida albicans. The assay can be described thus: Antimycotic activity against Candida albicans ATCC 10231 after 24 hrs. The settings on record: ATCC 10231, 24 h.
For assay [5], the system named is Candida albicans. The assay can be described thus: Antimycotic activity against Candida albicans ATCC 10231 after 48 hrs. In kind it is functional.

As for `C[C@H]1CC[C@@]2(OC1)O[C@H]1C[C@H]3[C@@H]4C[C@H](O[C@@H]5O[C@H](C)[C@@H](O)[C@H](O[C@@H]6OC[C@@H](O)[C@H](O)[C@H]6O)[C@H]5O)[C@H]5C[C@@H](O)CC[C@]5(C)[C@H]4CC[C@]3(C)[C@H]1[C@@H]2C`, the MIC in assay [1] is 25 µg/mL (≈ 35.2 µM); in assay [2] it was 25 µg/mL (≈ 35.2 µM); in assay [3], more than 400 µg/mL; in assay [4] it was more than 400 µg/mL.
For `C[C@@H]1CO[C@@]2(O[C@H]3C[C@H]4[C@@H]5C[C@H](O[C@@H]6O[C@H](C)[C@@H](O)[C@H](O[C@@H]7OC[C@@H](O)[C@H](O)[C@H]7O)[C@H]6O)[C@H]6C[C@@H](O)CC[C@]6(C)[C@H]5CC[C@]4(C)[C@H]3[C@@H]2C)[C@@H](O)C1`, the MIC in assay [1] is 25 µg/mL (≈ 34.4 µM); in assay [2] it was 25 µg/mL (≈ 34.4 µM); in assay [3], more than 400 µg/mL; in assay [4] it was more than 400 µg/mL.
`C[C@@H]1CC[C@@]2(OC1)O[C@H]1C[C@H]3[C@@H]4C[C@H](O[C@@H]5O[C@H](C)[C@@H](O)[C@H](O[C@@H]6OC[C@@H](O)[C@H](O)[C@H]6O)[C@H]5O)[C@H]5C[C@@H](O)CC[C@]5(C)[C@H]4CC[C@]3(C)[C@H]1[C@@H]2C`: the MIC in assay [1] is 12.5 µg/mL (≈ 17.6 µM); in assay [2] it was 12.5 µg/mL (≈ 17.6 µM); in assay [3], 100 µg/mL (≈ 141 µM); in assay [4], 200 µg/mL (≈ 281 µM).
Turning to `C[C@@H]1CO[C@@]2(O[C@H]3C[C@H]4[C@@H]5C[C@H](O[C@@H]6O[C@H](C)[C@@H](O)[C@H](O[C@@H]7OC[C@@H](O)[C@H](O)[C@H]7O)[C@H]6O)[C@H]6C[C@@H](O)CC[C@]6(C)[C@H]5CC[C@]4(C)[C@H]3[C@@H]2C)[C@H](O)C1`, the MIC in assay [1] was 100 µg/mL (≈ 138 µM); in assay [2], 100 µg/mL (≈ 138 µM); in assay [3], more than 400 µg/mL; in assay [4], more than 400 µg/mL.
Regarding `C[C@H]1CC[C@@]2(OC1)O[C@H]1C[C@H]3[C@@H]4C[C@H](O[C@@H]5O[C@H](C)[C@@H](O)[C@H](O)[C@H]5O)[C@H]5C[C@@H](O)CC[C@]5(C)[C@H]4CC[C@]3(C)[C@H]1[C@@H]2C`, the MIC in assay [1] is 50 µg/mL (≈ 86.4 µM); in assay [2], 25 µg/mL (≈ 43.2 µM); in assay [3] it was more than 400 µg/mL; in assay [4] it was more than 400 µg/mL.
With `C[C@@H]1CC[C@@]2(OC1)O[C@H]1C[C@H]3[C@@H]4C[C@H](O[C@@H]5O[C@H](C)[C@@H](O)[C@H](O[C@@H]6O[C@H](C)[C@@H](O)[C@H](O)[C@@H]6O)[C@H]5O)[C@H]5C[C@@H](O)CC[C@]5(C)[C@H]4CC[C@]3(C)[C@H]1[C@@H]2C`, the MIC in assay [1] stood at 50 µg/mL (≈ 69 µM); in assay [2], 200 µg/mL (≈ 276 µM); in assay [3] it was 400 µg/mL (≈ 552 µM); in assay [4], 200 µg/mL (≈ 276 µM).
Take NYSTATIN: it took 8 µg/mL to inhibit growth in assay [5] (MIC).
As for `C[C@@H]1CC[C@@]2(OC1)O[C@H]1C[C@H]3[C@@H]4C[C@H](O[C@@H]5O[C@H](C)[C@@H](O)[C@H](O)[C@H]5O)[C@H]5C[C@@H](O)CC[C@]5(C)[C@H]4CC[C@]3(C)[C@H]1[C@@H]2C`, the MIC was 50 µg/mL (≈ 86.4 µM) in assay [1], 25 µg/mL (≈ 43.2 µM) in assay [2], more than 400 µg/mL in assay [3] and 200 µg/mL (≈ 346 µM) in assay [4].
Regarding `C[C@@H]1CC[C@@]2(OC1)O[C@H]1C[C@H]3[C@@H]4C[C@H](O[C@@H]5OC[C@@H](O)[C@H](O)[C@H]5O)[C@H]5C[C@@H](O)CC[C@]5(C)[C@H]4CC[C@]3(C)[C@H]1[C@@H]2C`, the MIC in assay [1] is 100 µg/mL (≈ 177 µM); in assay [2] it was 100 µg/mL (≈ 177 µM); in assay [3] it was more than 400 µg/mL; in assay [4], 200 µg/mL (≈ 354 µM).
`Clc1ccc(COC(Cn2ccnc2)c2ccc(Cl)cc2Cl)c(Cl)c1` (stereo not given) [MICONAZOLE]: the MIC came out at 4 µg/mL (≈ 9.61 µM) in assay [1], 4 µg/mL (≈ 9.61 µM) in assay [2] and 8 µg/mL (≈ 19.2 µM) in assay [3].
Consider `C[C@H]1CO[C@@]2(O[C@H]3C[C@H]4[C@@H]5C[C@H](O[C@@H]6O[C@H](C)[C@@H](O)[C@H](O[C@@H]7O[C@H](C)[C@@H](O)[C@H](O)[C@@H]7O)[C@H]6O)[C@H]6C[C@@H](O)CC[C@]6(C)[C@H]5CC[C@]4(C)[C@H]3[C@@H]2C)[C@@H](O)C1`, for which the MIC in assay [1], in assay [2], in assay [3] and in assay [4] was 200 µg/mL (≈ 270 µM) throughout.

As usually defined, the MIC is the lowest concentration found to suppress growth. Read a low MIC as inhibition by little substance.

The record behind these values is ChEMBL document CHEMBL1151223, “Antimycotic spirostanol saponins from Solanum hispidum leaves and their structure-activity relationships” (2004).
